Results published in ChEMBL document CHEMBL1135742, “Modification of the structure of a metallopeptide: synthesis and biological evaluation of (111)In-labeled DOTA-conjugated rhenium-cyclized alpha-MSH analogues” (J Med Chem, 2002).

Columns and labels:
Assay type in all cases: functional, organism-based
Mus musculus [1] = species: Mus musculus; assay: Radioactivity uptake in the pancreas was expressed as a percentage of the injected radioactive dose per gram of tissue (% ID/g) in B16/F1 Murine Melanoma-Bearing C57 Mice at 0.5 h
In short: (§1)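 C57 BL/6 female mice (7–8 weeks) carried B16/F1 tumours from 1×10^6 cells given s.c. in the right flank; tumours were ~500 mg at 9–10 days. Each mouse received […] of HPLC-purified, neutralized 111In-DOTA peptide via the tail vein. Mice were killed at 0.5, 2, 4 or 24 h pi. Tissues were weighed and γ-counted, expressed as % ID/g; ratios were tumor/tissue % ID/g.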

Mus musculus [2] = species: Mus musculus; assay: Radioactivity uptake in the pancreas was expressed as a percentage of the injected radioactive dose per gram of tissue (% ID/g) in B16/F1 Murine Melanoma-Bearing C57 Mice at 24 h; in short: as §1
Mus musculus [3] = species: Mus musculus; assay: Radioactivity uptake in the spleen was expressed as a percentage of the injected radioactive dose per gram of tissue (% ID/g) in B16/F1 Murine Melanoma-Bearing C57 Mice at 4 h; in short: as §1
Mus musculus [4] = species: Mus musculus; assay: Radioactivity uptake in the tumor was expressed as a percentage of the injected radioactive dose per gram of tissue (% ID/g) in B16/F1 Murine Melanoma-Bearing C57 Mice at 2 h; in short: as §1
Mus musculus [5] = species: Mus musculus; assay: Radioactivity uptake in the tumor was expressed as a percentage of the injected radioactive dose per gram of tissue (% ID/g) in B16/F1 Murine Melanoma-Bearing C57 Mice at 24 h; in short: as §1
Mus musculus [6] = species: Mus musculus; assay: Radioactivity uptake in the tumor was expressed as a percentage of the injected radioactive dose per gram of tissue (% ID/g) in B16/F1 Murine Melanoma-Bearing C57 Mice at 4 h; in short: as §1
Mus musculus [7] = species: Mus musculus; assay: Radioactivity uptake in the blood was expressed as a percentage of the injected radioactive dose per gram of tissue (% ID/g) in B16/F1 Murine Melanoma-Bearing C57 Mice at 0.5 h; in short: as §1
Mus musculus [8] = species: Mus musculus; assay: Radioactivity uptake in the blood was expressed as a percentage of the injected radioactive dose per gram of tissue (% ID/g) in B16/F1 Murine Melanoma-Bearing C57 Mice at 2 h; in short: as §1
Mus musculus [9] = species: Mus musculus; assay: Radioactivity uptake in the heart was expressed as a percentage of the injected radioactive dose per gram of tissue (% ID/g) in B16/F1 Murine Melanoma-Bearing C57 Mice at 24 h; in short: as §1
Mus musculus [10] = species: Mus musculus; assay: Radioactivity uptake in the kidneys was expressed as a percentage of the injected radioactive dose per gram of tissue (% ID/g) in B16/F1 Murine Melanoma-Bearing C57 Mice at 24 h; conditions: Kidney; in short: as §1
Mus musculus [11] = species: Mus musculus; assay: Radioactivity uptake in the liver was expressed as a percentage of the injected radioactive dose per gram of tissue (% ID/g) in B16/F1 Murine Melanoma-Bearing C57 Mice at 0.5 h; in short: as §1
Mus musculus [12] = species: Mus musculus; assay: Radioactivity uptake in the liver was expressed as a percentage of the injected radioactive dose per gram of tissue (% ID/g) in B16/F1 Murine Melanoma-Bearing C57 Mice at 24 h; in short: as §1
Mus musculus [13] = species: Mus musculus; assay: Radioactivity uptake in the liver was expressed as a percentage of the injected radioactive dose per gram of tissue (% ID/g) in B16/F1 Murine Melanoma-Bearing C57 Mice at 4 h; in short: as §1
Mus musculus [14] = species: Mus musculus; assay: Radioactivity uptake in the lungs was expressed as a percentage of the injected radioactive dose per gram of tissue (% ID/g) in B16/F1 Murine Melanoma-Bearing C57 Mice at 24 h; conditions: Lung; in short: as §1
Mus musculus [15] = species: Mus musculus; assay: Radioactivity uptake in the muscle was expressed as a percentage of the injected radioactive dose per gram of tissue (% ID/g) in B16/F1 Murine Melanoma-Bearing C57 Mice at 0.5 h; in short: as §1
Mus musculus [16] = species: Mus musculus; assay: Uptake Ratio of Tumor/blood (each in % ID/g) in B16/F1 Murine Melanoma-Bearing C57 Mice at 0.5 h; in short: as §1
Mus musculus [17] = species: Mus musculus; assay: Uptake Ratio of Tumor/kidneys (each in % ID/g) in B16/F1 Murine Melanoma-Bearing C57 Mice at 2 h; conditions: Kidney; in short: as §1
Mus musculus [18] = species: Mus musculus; assay: Uptake Ratio of Tumor/liver (each in % ID/g) in B16/F1 Murine Melanoma-Bearing C57 Mice at 4 h; in short: as §1
Mus musculus [19] = species: Mus musculus; assay: Uptake Ratio of Tumor/lungs (each in % ID/g) in B16/F1 Murine Melanoma-Bearing C57 Mice at 2 h
In short: (§2)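 Female C57 BL/6 mice, 7–8 weeks old, carried subcutaneous right-flank B16/F1 tumors from 1×10^6 cells and were used 9–10 days later at ~500 mg tumor weight. Each received […] of HPLC-purified, pH-neutralized ¹¹¹In-DOTA peptide by tail vein. Tumor and organs were excised at the stated time, weighed and γ-counted. Each tissue was taken as % ID/g, and tumor/normal-tissue ratios were formed from these values.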

Mus musculus [20] = species: Mus musculus; assay: Uptake Ratio of Tumor/muscle (each in % ID/g) in B16/F1 Murine Melanoma-Bearing C57 Mice at 0.5 h; conditions: Muscle tissue; in short: as §2
Mus musculus [21] = species: Mus musculus; assay: Uptake Ratio of Tumor/muscle (each in % ID/g) in B16/F1 Murine Melanoma-Bearing C57 Mice at 24 h; conditions: Muscle tissue; in short: as §2
Mus musculus [22] = species: Mus musculus; assay: Uptake Ratio of Tumor/muscle (each in % ID/g) in B16/F1 Murine Melanoma-Bearing C57 Mice at 4 h; conditions: Muscle tissue; in short: as §2
Mus musculus [23] = species: Mus musculus; assay: Uptake Ratio of Tumor/liver (each in % ID/g) in B16/F1 Murine Melanoma-Bearing C57 Mice at 2 h; in short: as §1
Mus musculus [24] = species: Mus musculus; assay: Uptake of [111In]-labeled compound in blood at 2 hr pi in the presence of […]
In short: (§3)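 C57 BL/6 female mice, 7–8 weeks old, inoculated s.c. in right flank with 1×10^6 B16/F1 melanoma cells. Used 9–10 days later at tumor weight ~500 mg. […] HPLC-purified 111In-DOTA peptide (neutral pH) given via tail vein, with or without […]. Killed 2 h pi. Tissues weighed and gamma-counted. Uptake expressed as % ID/g.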

Mus musculus [25] = species: Mus musculus; assay: Uptake of [111In]-labeled compound in heart at 2 hr pi in the absence of […]; in short: as §3
Mus musculus [26] = species: Mus musculus; assay: Uptake of [111In]-labeled compound in heart at 2 hr pi in the presence of […]; in short: as §3
Mus musculus [27] = species: Mus musculus; assay: Uptake of [111In]-labeled compound in kidney at 2 hr pi in the absence of […]; in short: as §3
Mus musculus [28] = species: Mus musculus; assay: Uptake of [111In]-labeled compound in lung at 2 hr pi in the absence of […]; in short: as §3
Mus musculus [29] = species: Mus musculus; assay: Uptake of [111In]-labeled compound in lung at 2 hr pi in the presence of […]; in short: as §3
Mus musculus [30] = species: Mus musculus; assay: Uptake of [111In]-labeled compound in pancreas at 2 hr pi in the absence of 10 mg NDP; in short: as §3
Mus musculus [31] = species: Mus musculus; assay: Uptake of [111In]-labeled compound in pancreas at 2 hr pi in the presence of 10 mg NDP; in short: as §3
Mus musculus [32] = species: Mus musculus; assay: Uptake of [111In]-labeled compound in spleen at 2 hr pi in the absence of 10 mg NDP; in short: as §3
Mus musculus [33] = species: Mus musculus; assay: Uptake of [111In]-labeled compound in spleen at 2 hr pi in the presence of 10 mg NDP; in short: as §3
Mus musculus [34] = species: Mus musculus; assay: Uptake of [111In]-labeled compound in tumor at 2 hr pi in the absence of […]; in short: as §3

Row | Substance | ID/g (Mus musculus [1]) | ID/g (Mus musculus [2]) | ID/g (Mus musculus [3]) | ID/g (Mus musculus [4]) | ID/g (Mus musculus [5]) | ID/g (Mus musculus [6]) | ID/g (Mus musculus [7]) | ID/g (Mus musculus [8]) | ID/g (Mus musculus [9]) | ID/g (Mus musculus [10]) | ID/g (Mus musculus [11]) | ID/g (Mus musculus [12]) | ID/g (Mus musculus [13]) | ID/g (Mus musculus [14]) | ID/g (Mus musculus [15]) | Uptake ratio (Mus musculus [16]) | Uptake ratio (Mus musculus [17]) | Uptake ratio (Mus musculus [18]) | Uptake ratio (Mus musculus [19]) | Uptake ratio (Mus musculus [20]) | also measured
1 | Ac-Lys(DOTA)-ReCCEHdFRWCKPV-NH2 | 0.48% | 0.18% | 0.19% | 8.15% | 3.54% | 6.01% | 1.99% | 0.09% | 0.13% | 13.4% | 0.66% | 0.28% | 0.29% | 0.14% | 0.42% | 3.8 | 0.46 | 20.8 | 48.6 | 17.6 | Uptake ratio (Mus musculus [21]): 13.3; Uptake ratio (Mus musculus [22]): 3400; Uptake ratio (Mus musculus [23]): 33.3
2 | DOTA-ReCCEHdFRWCKPV-NH2 | 0.62% | 0.027% | 0.22% | 11.4% | 4.86% | 9.46% | 1.57% | 0.065% | 0.13% | 5.64% | 0.59% | 0.16% | 0.2% | 0.06% | 0.42% | 6.9 | 1.3 | 49.4 | 69.4 | 27.8 | Uptake ratio (Mus musculus [21]): 173; Uptake ratio (Mus musculus [22]): 159; Uptake ratio (Mus musculus [23]): 49.9
3 | DOTA-ReCCEHdFRWCKPV-OH | 0.39% | 0.064% | 0.15% | 9.19% | 3.14% | 9.27% | 1.56% | 0.11% | 0.15% | 7.35% | 0.45% | 0.17% | 0.14% | 0.11% | 0.39% | 6.9 | 1.1 | 69.1 | 52.8 | 27.9 | Uptake ratio (Mus musculus [21]): 26.8; Uptake ratio (Mus musculus [22]): 277; Uptake ratio (Mus musculus [23]): 63
4 | DOTA-ReCCEHdFRWCKPVD-OH | 0.27% | 0.017% | 0.16% | 8.29% | 2.48% | 7.32% | 1.33% | 0.05% | 0.017% | 6.28% | 0.43% | 0.19% | 0.16% | 0.035% | 0.25% | 6.8 | 1.1 | 46.8 | 56.6 | 38.2 | Uptake ratio (Mus musculus [21]): 27.3; Uptake ratio (Mus musculus [22]): 156; Uptake ratio (Mus musculus [23]): 51.3
5 | DOTA-ReCCEHdFRWCRPV-NH2 | 0.41% | 0.081% | 0.27% | 17.3% | 8.19% | 17.4% | 1.7% | 0.21% | 0.36% | 5.64% | 0.66% | 0.32% | 0.3% | 0.24% | 0.39% | 9.7 | 2 | 60.2 | 65.4 | 47.4 | ID/g (Mus musculus [24]): 0.27%; ID/g (Mus musculus [25]): 0.07%; ID/g (Mus musculus [26]): 0.33%; ID/g (Mus musculus [27]): 8.72%; ID/g (Mus musculus [28]): 0.3%; ID/g (Mus musculus [29]): 0.44%; ID/g (Mus musculus [30]): 0.08%; ID/g (Mus musculus [31]): 0.11%; ID/g (Mus musculus [32]): 0.27%; ID/g (Mus musculus [33]): 0.47%; ID/g (Mus musculus [34]): 17.3%; Uptake ratio (Mus musculus [21]): 42.2; Uptake ratio (Mus musculus [22]): 193; Uptake ratio (Mus musculus [23]): 45.7
